Laboratory results published in paper PMC9078949 (RSC Advances, 2018).
Several values for one entry are separate records, joined by “and”; a condition that tells them apart may be missing. Equal entries are not always repeated.

Assays:
[1] = Plasma stability assay, rat plasma; type: in vitro ADME; settings: @45 min, 37 °C
Procedure, shortened: (§1)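 Rat or human plasma was spiked with test article from a 100 μg mL−1 stock and incubated at 37 °C with gentle agitation. Aliquots taken at 0, 15 and 45 min were quenched in methanol containing 1 μg mL−1 internal standard, then centrifuged and analysed by LC/MS. Percent remaining relative to 0 min was based on the analyte/internal standard peak-area ratio.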

[2] = Plasma stability assay, human plasma; type: in vitro ADME; settings: @45 min, 37 °C
Procedure, shortened: as §1

[3] = Liver microsome stability assay, rat; type: in vitro ADME; settings: @45 min, 37 °C, NADPH
Procedure, shortened: (§2)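 Rat or human liver microsomes (1 mg mL−1) were mixed with NADPH (from a 50 mM stock) and pre-warmed for 5 min at 37 °C. Reactions were started with test article from a 100 μg mL−1 stock and kept at 37 °C. Samples at 0, 15 and 45 min were quenched in methanol containing 1 μg mL−1 internal standard, then centrifuged and analysed by LC/MS. Disappearance was derived from the analyte/internal standard peak-area ratio.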

SIF stability assay = type: in vitro ADME; settings: @45 min, 37 °C, pH 7.4
Procedure, shortened: (§3)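 Two media were used. SIF: pancreatin 0.68 g per 100 mL of 50 mM potassium phosphate, pH 7.4. SGF: pepsin 3.2 g per 1000 mL of water with 2.0 g NaCl and 7.0 mL concentrated HCl, pH about 1.2. Test article was added from a 100 μg mL−1 stock and incubated at 37 °C with gentle agitation. Samples at 0, 15 and 45 min were quenched in methanol with 1 μg mL−1 internal standard and analysed by LC/MS. Percent remaining relative to 0 min used the peak-area ratio.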

[4] = Liver microsome stability assay, human; type: in vitro ADME; settings: @45 min, 37 °C, NADPH
Procedure, shortened: as §2

CFPAC1 cells [5] = assay: Wound healing assay; type: cell-based; settings: Homo sapiens, CFPAC-1, 48 h, read-out: migration inhibitory rate
Procedure, shortened: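 CFPAC1 cells were seeded at 5 × 10^5 per well in 6-well plates and grown to 90% confluence. The monolayer was scratched with a sterile pipette tip and rinsed three times with PBS. Cells were then exposed to 1‰ DMSO or 10 μM test compound. Wounds were photographed at 0, 24 and 48 h. Inhibition (%) = [1 − (0 h area − 24 h or 48 h area)/0 h area] × 100.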

SGF stability assay = type: in vitro ADME; settings: @45 min, 37 °C, pH about 1.2
Procedure, shortened: as §3

CXCR2 = molecular target: T1, CXCR2 (Homo sapiens, UniProt P25025); assay: CXCR2 antagonistic activity assay; type: cell-based
T1 sequence (P25025 1-360): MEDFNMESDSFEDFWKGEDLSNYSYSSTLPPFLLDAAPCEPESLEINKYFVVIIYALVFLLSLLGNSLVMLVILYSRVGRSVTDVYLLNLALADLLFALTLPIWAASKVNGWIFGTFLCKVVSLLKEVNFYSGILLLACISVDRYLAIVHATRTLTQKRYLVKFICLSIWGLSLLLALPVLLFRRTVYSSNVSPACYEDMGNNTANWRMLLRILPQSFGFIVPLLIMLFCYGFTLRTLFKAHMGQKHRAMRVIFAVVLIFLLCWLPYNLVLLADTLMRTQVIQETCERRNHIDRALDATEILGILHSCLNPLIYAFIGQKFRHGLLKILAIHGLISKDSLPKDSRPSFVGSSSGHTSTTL
Procedure, shortened: (§4)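 HEK293 cells stably co-expressing Gα16 with either CXCR1 or CXCR2 were seeded and grown for 24 h. They were loaded with 2 μmol L−1 Fluo-4 AM in HBSS (pH 7.4, with BSA and 250 μmol L−1 sulfinpyrazone) for 45 min at 37 °C, and excess dye was removed. Test compound was added for 10 min at room temperature before IL-8 injection. Calcium signal was read at ex 485/em 525 nm. IC50 came from nonlinear regression of log concentration–response curves; each experiment was run ≥3 times.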

[6] = Oral pharmacokinetic study in rats; type: in vivo; settings: SD, rat, plasma, 10 mg/kg
Procedure, shortened: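 SD rats received test compound at 10 mg kg−1 by oral gavage in 2% DMSO + 98% (0.5% MC). Venous blood was sampled at 0, 0.25, 0.5, 1, 2, 4, 6, 8 and 24 h. Plasma was separated by centrifugation, stored at −20 °C and assayed by LC/MS. Cmax, Tmax, t1/2 and AUC were then calculated.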

CFPAC1 cells [7] = assay: Cell migration assay; type: cell-based; settings: 10 μM, 24 h, 3 visual fields, control group 1221 ± 57 cells
CFPAC1 cells [8] = assay: Anti-proliferation assay; type: cell-based; settings: 6.25, 12.5, 25, 50 and 100 μM; 72 h; MTT
Procedure, shortened: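 CFPAC1 pancreatic cancer cells were seeded at 4000 cells per well and left to adhere for 24 h. They were then exposed for 72 h to medium alone or to test compound at 6.25, 12.5, 25, 50 or 100 μM. Viability was read by MTT. Growth inhibition (%) = [1 − (A/B)] × 100, where A is treated and B is untreated absorbance.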

CXCR1 = molecular target: T2, CXCR1 (Homo sapiens, UniProt P25024); assay: CXCR1 antagonistic activity assay; type: cell-based
T2 sequence (P25024 1-350): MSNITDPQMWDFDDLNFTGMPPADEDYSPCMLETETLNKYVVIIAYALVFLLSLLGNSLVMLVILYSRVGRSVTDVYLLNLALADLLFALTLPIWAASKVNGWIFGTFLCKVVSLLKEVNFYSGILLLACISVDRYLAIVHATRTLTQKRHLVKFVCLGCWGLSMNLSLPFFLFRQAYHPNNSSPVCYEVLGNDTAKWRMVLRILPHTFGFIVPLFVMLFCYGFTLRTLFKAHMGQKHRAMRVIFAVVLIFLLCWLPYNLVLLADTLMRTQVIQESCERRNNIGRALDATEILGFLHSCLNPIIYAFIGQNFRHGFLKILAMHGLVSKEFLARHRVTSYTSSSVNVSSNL
Procedure, shortened: as §4

Compound | Ratio = CXCR1 IC50/CXCR2 IC50 (selectivity for CXCR2 over CXCR1) (CXCR2) | IC50 (CXCR2) [µM] | IC50 (CXCR1) [µM] | further results
O=C(c1cccc(Nc2c(NC3C[C@@H]4CC[C@H]3C4)c(=O)c2=O)c1O)N1CCCC1 (stereo partly drawn) [2e, 3-(((1S,4R)-Bicyclo[2.2.1]heptan-2-yl)amino)-4-((2-hydroxy-3-(pyrrolidine-1-carbonyl)phenyl)amino)cyclobut-3-ene-1,2-dione] | 60.4 |  |  | Remaining percentage, plasma stability, rat [1]: >99%; Remaining percentage, plasma stability, human [2]: >99%; Remaining percentage, liver microsome stability, rat [3]: 84% and 84.2 ± 3.4%; Remaining percentage, SIF (SIF stability assay): 92.2 ± 2.0%; Remaining percentage, liver microsome stability, human [4]: 27% and 27.4 ± 4.3%; inhibition at 10 µM (CFPAC1 cells [5]): 20.2%; Remaining percentage, SGF (SGF stability assay): >99%; AUC(0-inf) [6]: 8940 ± 3460 ng·h/mL; AUC(0-t) [6]: 8820 ± 3560 ng·h/mL; Cmax [6]: 2860 ± 94 ng/mL; MRT [6]: 3.43 ± 0.73 h; Tmax [6]: 0.33 ± 0.14 h; half-life [6]: 2.58 ± 0.74 h; k el [6]: 7.92e-05 s⁻¹; number of cells traversed into the lower chamber of the Transwell (CFPAC1 cells [7]): 727 ± 50 cells; inhibitory effect on the CFPAC1 cell line (survival rate) (CFPAC1 cells [8]): no inhibitory effect
O=C(c1cccc(Nc2c(NC3C[C@@H]4CC[C@H]3C4)c(=O)c2=O)c1O)N1CCCCC1 (stereo partly drawn) [2f, 3-(((1S,4R)-Bicyclo[2.2.1]heptan-2-yl)amino)-4-((2-hydroxy-3-(piperidine-1-carbonyl)phenyl)amino)cyclobut-3-ene-1,2-dione] | 17.5 | 0.59 | 10.3 | 
CC(C)[S+]([O-])c1c(Cl)ccc(Nc2c(NC3C[C@@H]4CC[C@H]3C4)c(=O)c2=O)c1O (stereo partly drawn) [2d, 3-(((1S,4R)-Bicyclo[2.2.1]heptan-2-yl)amino)-4-((4-chloro-2-hydroxy-3-(isopropylsulfinyl)phenyl)amino)cyclobut-3-ene-1,2-dione] | 70.7 | 0.092 | 6.5 | 
N#Cc1ccc(Nc2c(NC3C[C@@H]4CC[C@H]3C4)c(=O)c2=O)c(O)c1 (stereo partly drawn) [2b, 4-((2-(((1S,4R)-Bicyclo[2.2.1]heptan-2-yl)amino)-3,4-dioxocyclobut-1-en-1-yl)amino)-3-hydroxybenzonitrile] | 94.9 | 0.45 | 42.7 | 
CN(C)C(=O)c1cccc(Nc2c(NCC3C[C@H]4C=C[C@@H]3C4)c(=O)c2=O)c1O (stereo partly drawn) [1e, 3-((2-((((1S,4S)-Bicyclo[2.2.1]hept-5-en-2-yl)methyl)amino)-3,4-dioxocyclobut-1-en-1-yl)amino)-2-hydroxy-N,N-dimethylbenzamide] | 11.8 | 2.6 | 30.8 | 
CN(C)C(=O)c1cccc(Nc2c(NC3C[C@H]4CC[C@@H](C3)N4C(=O)OC(C)(C)C)c(=O)c2=O)c1O (stereo partly drawn) [1b, Tert-butyl (1R,5S)-3-((2-((3-(dimethylcarbamoyl)-2-hydroxyphenyl)amino)-3,4-dioxocyclobut-1-en-1-yl)amino)-8-azabicyclo[3.2.1]octane-8-carboxylate] |  | > 100 | > 100 | 
Cl.O=C(c1cccc(Nc2c(NC3C[C@@H]4CC[C@H]3C4)c(=O)c2=O)c1O)N1CCNCC1 (stereo partly drawn) [2h, 3-(((1S,4R)-Bicyclo[2.2.1]heptan-2-yl)amino)-4-((2-hydroxy-3-(piperazine-1-carbonyl)phenyl)amino)cyclobut-3-ene-1,2-dione hydrochloride] | >188.7 | 0.53 | > 100 | 
CN(C)C(=O)c1cccc(Nc2c(NC3C[C@@H]4CC[C@H]3C4)c(=O)c2=O)c1O (stereo partly drawn) [1a, 3-((2-(((1S,4R)-Bicyclo[2.2.1]heptan-2-yl)amino)-3,4-dioxocyclobut-1-en-1-yl)amino)-2-hydroxy-N,N-dimethylbenzamide] | 113 | 0.062 | 7 | 
CC(C)S(=O)(=O)c1c(Cl)ccc(Nc2c(NC3C[C@@H]4CC[C@H]3C4)c(=O)c2=O)c1O (stereo partly drawn) [2c, 3-(((1S,4R)-Bicyclo[2.2.1]heptan-2-yl)amino)-4-((4-chloro-2-hydroxy-3-(isopropylsulfonyl)phenyl)amino)cyclobut-3-ene-1,2-dione] | 103.3 | 0.12 | 12.4 | 
CC(C)(C)OC(=O)N1CCN(C(=O)c2cccc(Nc3c(NC4C[C@@H]5CC[C@H]4C5)c(=O)c3=O)c2O)CC1 (stereo partly drawn) [2g, Tert-butyl 4-(3-((2-(((1S,4R)-bicyclo[2.2.1]heptan-2-yl)amino)-3,4-dioxocyclobut-1-en-1-yl)amino)-2-hydroxybenzoyl)piperazine-1-carboxylate] | 13.3 | 0.42 | 5.6 | 
CN(C)C(=O)c1cccc(Nc2c(NCC3C[C@H]4CC[C@@H]3C4)c(=O)c2=O)c1O (stereo partly drawn) [1f, 3-((2-((((1R,4S)-Bicyclo[2.2.1]heptan-2-yl)methyl)amino)-3,4-dioxocyclobut-1-en-1-yl)amino)-2-hydroxy-N,N-dimethylbenzamide] | 2.1 | 23.6 | 48.8 | 
CN(C)C(=O)c1cccc(Nc2c(NC3C[C@H]4C[C@@H]3C3CCC[C@@H]34)c(=O)c2=O)c1O (stereo partly drawn) [1d, 2-Hydroxy-N,N-dimethyl-3-((2-(((4R,7R,7aR)-octahydro-1H-4,7-methanoinden-5-yl)amino)-3,4-dioxocyclobut-1-en-1-yl)amino)benzamide] | 6.7 | 1 | 6.7 | 
CN(C)C(=O)c1cccc(Nc2c(NC3C[C@H]4CC[C@]3(C)C4(C)C)c(=O)c2=O)c1O (stereo partly drawn) [1c, 3-((3,4-Dioxo-2-(((1R,4R)-1,7,7-trimethylbicyclo[2.2.1]heptan-2-yl)amino)cyclobut-1-en-1-yl)amino)-2-hydroxy-N,N-dimethylbenzamide] | 6.5 | 5.5 | 35.6 | 
Cc1ccc(Nc2c(NC3C[C@@H]4CC[C@H]3C4)c(=O)c2=O)c(O)c1 (stereo partly drawn) [2a, 3-(((1S,4R)-Bicyclo[2.2.1]heptan-2-yl)amino)-4-((2-hydroxy-4-methylphenyl)amino)cyclobut-3-ene-1,2-dione] | 22.7 | 3.8 | 86.1 | 
